Reference: ChEMBL document CHEMBL1124689, “Thienylpyrazoloquinolines with high affinity to benzodiazepine receptors: continuous shift from inverse agonist to agonist properties depending on the size of the alkyl substituent” (J Med Chem, 1989)
Activity calls are given as the source filed them. The rule behind the calls is not given here.

How the values were obtained:
Mus musculus [1] = assay: Inverse agonist activity was evaluated by potentiation of the pentylenetetrazole (PTZ) (90 mg/kg) induced convulsions; assay type: functional
Procedure, shortened: (§1)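 Male mice, groups of 8–16, given test compound iv and immediately challenged with subconvulsive PTZ (75 or 90 mg/kg sc). Tonic convulsions and death recorded over 2 h; dose producing effect in 50% derived by probit method with 95% confidence limits, or percentage of animals affected at a single dose.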

[2] = target: GABA-A receptor; anion channel; assay: Displacing potential to [3H]diazepam binding to benzodiazepine receptor in Wistar rat cerebral cortex; assay type: tissue-based
Mus musculus [3] = assay: Inverse agonist activity was evaluated by potentiation of the pentylenetetrazole (PTZ) (75 mg/kg) induced convulsions; assay type: functional; procedure, shortened: as §1
Mus musculus [4] = assay: Inverse agonist activity was evaluated by potentiation of the pentylenetetrazole (PTZ) (75 mg/kg) induced convulsions; inactive to 10; assay type: functional, organism-based; procedure, shortened: as §1
Mus musculus [5] = organism: Mus musculus; assay: Agonist activity was evaluated by inhibition of the PTZ-induced convulsions at a PTZ dose of 125 mg/ kg; assay type: functional; conditions: PTZ 125 mg/kg
Procedure, shortened: (§2)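 Male mice, groups of 8–16; test compound given iv, then immediately PTZ 125 mg/kg sc (convulsive dose). Endpoint: prevention of tonic convulsions and death over 2 h; dose protecting 50% computed by probit method with 95% confidence limits; partial activity given as percentage of animals affected at a stated dose.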

Mus musculus [6] = organism: Mus musculus; assay: Agonist activity was evaluated by inhibition of the PTZ-induced convulsions at a PTZ dose of 125 mg/ kg; inactive to 10; assay type: functional, organism-based; design: dose 125 mg/ kg; procedure, shortened: as §2
Mus musculus [7] = assay: Inverse agonist activity was evaluated by potentiation of the pentylenetetrazole (PTZ) (90 mg/kg) induced convulsions; inactive to 10; assay type: functional, organism-based; procedure, shortened: as §1
Mus musculus [8] = assay: Inhibition to produce tonic convulsions and death in mice after administration of 10 mg/kg intravenously; assay type: functional; conditions: route intravenous
Procedure, shortened: (§3)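 Proconvulsant (inverse agonist) assay in groups of 8–16 male mice. Each mouse received the compound iv and was immediately challenged with a sub-convulsive dose of pentylenetetrazole sc, either 75 or 90 mg/kg. Animals were watched for 2 h for tonic convulsions and death. The value is the percentage of animals affected at the stated dose.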

Mus musculus [9] = assay: Inhibition of tonic convulsions and death in mice after administration of 2.5 mg/kg of compound intravenously; assay type: functional; conditions: route intravenous; procedure, shortened: as §3

| Compound | ED50 (Mus musculus [1]) | Ki [2] | ED50 (Mus musculus [5]) | also measured |
| --- | --- | --- | --- | --- |
| Cc1ccc2c(c1)ncc1c(=O)n(-c3ccsc3)[nH]c12 | 0.14 mg/kg | 0.73 nM |  | ED50 (Mus musculus [3]): 0.43 mg/kg |
| O=C1C2C=Nc3ccccc3C2=NN1c1ccccc1 (centres undefined) [CGS-8216] | 0.2 mg/kg |  |  | ED50 (Mus musculus [4]): inactive |
| O=C1C2C=Nc3ccccc3C2=NN1c1ccc(Cl)cc1 (centres undefined) [CGS-9896] |  |  | 0.07 mg/kg |  |
| CCCCc1ccc(-n2[nH]c3c(cnc4cc(C)ccc43)c2=O)s1 |  | 1.48 nM | 0.22 mg/kg |  |
| CCc1ccc(-n2[nH]c3c(cnc4cc(C)ccc43)c2=O)s1 |  | 1.02 nM | 0.32 mg/kg |  |
| Cc1csc(-n2[nH]c3c(cnc4cc(C)ccc43)c2=O)c1 | 5.15 mg/kg | 0.48 nM |  | ED50 (Mus musculus [4]): inactive |
| CCCc1cc(-n2[nH]c3c(cnc4cc(C)ccc43)c2=O)cs1 |  | 1.04 nM |  | ED50 (Mus musculus [6]): inactive; ED50 (Mus musculus [7]): inactive |
| Cc1ccc2c(c1)ncc1c(=O)n(-c3csc(C)c3)[nH]c12 | 0.13 mg/kg | 0.32 nM |  | ED50 (Mus musculus [3]): 0.47 mg/kg |
| CCc1cc(-n2[nH]c3c(cnc4cc(C)ccc43)c2=O)cs1 |  | 0.41 nM |  | inhibition in vivo at 10 mg/kg (Mus musculus [8]): 50%; ED50 (Mus musculus [4]): inactive |
| CCc1csc(-n2[nH]c3c(cnc4cc(C)ccc43)c2=O)c1 |  | 0.6 nM | 5.15 mg/kg |  |
| CCCc1csc(-n2[nH]c3c(cnc4cc(C)ccc43)c2=O)c1 |  | 1.01 nM | 3.54 mg/kg |  |
| CCOC(=O)c1cc2c(cn1)[nH]c1ccccc12 | 0.46 mg/kg |  |  | ED50 (Mus musculus [3]): 1 mg/kg |
| Cc1ccc2c(c1)ncc1c(=O)n(-c3cccs3)[nH]c12 | 0.57 mg/kg | 0.41 nM |  | inhibition in vivo at 2.5 mg/kg (Mus musculus [9]): 62.5% |
| CN1C(=O)CN=C(c2ccccc2)c2cc(Cl)ccc21 [DIAZEPAM] |  |  | 0.15 mg/kg |  |
| Cc1ccc2c(c1)ncc1c(=O)n(-c3ccc(C)s3)[nH]c12 |  | 0.32 nM | 0.16 mg/kg |  |
